Molecules are shown by their SMILES. Active and inactive are the calls of the source.

Assay [1] relates to HepG2. Kind of assay: Up regulation of LDLR expression in human HepG2 cells at 10 uM after 12 hrs by RT-PCR relative to untreated control. The class given is functional. The method in brief: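 HepG2 cells (MEM, 10% FBS, about 70% confluent) treated at 10 uM for 12 h. LDLR mRNA measured by real-time RT-PCR, reverse transcription 42 °C for 15 min. Normalized to β-actin by the comparative threshold cycle method and expressed as fold of untreated control (set to 1). Mean ± SEM of 3 separate experiments.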

The subject of assay [2] is HepG2. Kind of assay: Increase in AMPKalpha phosphorylation in human HepG2 cells at 10 uM after 4 hrs by Western blot analysis relative to untreated control. The class given is cell-based. A digest of the protocol: (§1)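 HepG2 cells in MEM with 10% FBS and antibiotics, 37 °C, 5% CO2, plated the day before to about 70% confluence. Treated with vehicle or compound at 10 uM for 4 h. Whole-cell lysates were run on SDS-PAGE and Western blotted for Thr172-phospho-AMPKa and total AMPKa. Bands were scanned and p-AMPKa was expressed as a percentage of total AMPKa. Mean ± SEM of 3 experiments.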
Background: In western blotting, separated proteins are transferred to a membrane and probed.

Assay [3] has as its system HepG2. Description: Increase in AMPKalpha phosphorylation in human HepG2 cells at 10 uM after 4 hrs by Western blot analysis relative to untreated control relative to total AMPKalpha level. The class given is cell-based. The method in brief: as §1
In assay [4] the test system is HepG2. Description: Increase in total AMPKalpha level in human HepG2 cells at 10 uM after 4 hrs by Western blot analysis relative to untreated control. The class given is functional, cell-based. A digest of the protocol:
as §1

Assay [5] has as its system HepG2. Kind of assay: Induction of AMPKalpha phosphorylation in human HepG2 cells at 10 uM by Western blot analysis relative to untreated control. The class given is cell-based. The conditions noted are these: TDE = time-dependent effect. A digest of the protocol:
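Time course in HepG2: cells given 10 uM for different time intervals. Western blot for Thr172-phospho-AMPKa and total AMPKa, bands quantified, p-AMPKa as a percentage of total, compared with untreated cells. Mean ± SEM of 3 repeats.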

The subject of the next assay is L6. Description: Induction of AMPKalpha phosphorylation in rat L6 cells. The class given is cell-based.
Assay [6] deals with HepG2. Kind of assay: Induction of AMPKalpha phosphorylation in human HepG2 cells after 4 hrs by Western blot analysis relative to untreated control. The class given is cell-based. A digest of the protocol:
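HepG2 cultured as above, about 70% confluent, then exposed to a range of concentrations for 4 h. Western blot for Thr172-phospho-AMPKa and total AMPKa, densitometry, p-AMPKa as a percentage of total, relative to untreated cells. Mean ± SEM of 3 experiments.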

With `COc1cc2cc3[n+](cc2c(Cl)c1OC)CCc1cc2c(cc1-3)OCO2.[Cl-]`, the “fold change (FC)” value in the assay with HepG2 [1] came out at 0.92. Same read-out and setting: with `CCOc1cc2c(cc1OC)-c1cc3cc(OC)c(OC)cc3c[n+]1CC2.[Cl-]` the figure was 1.04; with `COc1ccc2cc3[n+](cc2c1Cl)CCc1cc2c(cc1-3)OCO2.[Cl-]`, 1.12; with `[Cl-].c1c2c(cc3c1OCO3)-c1cc3cc4c(cc3c[n+]1CC2)OCCO4`, 0.96. Same read-out and setting: for `COc1cc2c(c(OC)c1OC)-c1cc3ccc(OC)c(OC)c3c[n+]1CC2.[Cl-]` the value was 0.88.

For `COc1ccc2cc3[n+](cc2c1O)CCc1cc2c(cc1-3)OCO2`, in the assay on HepG2 [2], the result was Active.

Take `COc1ccc2cc3n(cc-2c1=O)CCc1cc2c(cc1-3)OCO2`: the outcome in the assay with HepG2 [2] was Active.

Regarding `COc1cc2c(cc1O)-c1cc3ccc(OC)c(OC)c3c[n+]1CC2.[Cl-]` [COLUMBAMINE CHLORIDE], the “fold change (FC)” value in the assay with HepG2 [1] is 1.15. The same measure, in the same setting: with `CCOc1cc2c(cc1OC)CC[n+]1cc3c(OC)c(OC)ccc3cc1-2.[Cl-]` the figure was 1. Regarding `COc1cc(Br)c2cc3[n+](cc2c1O)CCc1cc2c(cc1-3)OCO2.[Cl-]`, the “fold change (FC)” value with HepG2 [1] was determined as 0.94. For `CCOc1cc2c(cc1OC)-c1cc3ccc(OC)c(OC)c3c[n+]1CC2.[Cl-]`, in the assay with HepG2 [1], the “fold change (FC)” value came out at 1.02. Consider `COc1cc2cc3[n+](cc2cc1OC)CCc1c-3ccc(OC)c1OC.[Cl-]`, for which the “fold change (FC)” value with HepG2 [1] turned out to be 0.92.

Take `COc1ccc2c(c1OC)CC[n+]1cc3c(OC)c(OC)ccc3cc1-2.[Cl-]`: the “fold change (FC)” value in the assay on HepG2 [1] came out at 0.89. Take `COc1cc2cc3[n+](cc2cc1OC)CCc1cc2c(cc1-3)OCO2.[Cl-]` [PSEUDOBERBERINE]: the values for the fold change (FC) in the assay on HepG2 [3] and in the assay on HepG2 [1] were 2.6 and 3.23, respectively. In addition, the outcome in the assay with HepG2 [4], in the assay on HepG2 [2] and with L6 was Active. The Activity entry in the assay with HepG2 [5] is “tde”; with HepG2 [6] it was “Dose-dependent effect”. For the compound `COc1ccc2cc3[n+](cc2c1OC)CCc1cc2c(cc1-3)OCO2.[Cl-]` [BERBERINE CHLORIDE], the fold change (FC) was under 3.2 in the assay on HepG2 [3] and 2.35 with HepG2 [1]. For the same compound, the result in the assay with HepG2 [4] and in the assay with HepG2 [2] was Active. As for `CCOc1cc2c(cc1OC)CC[n+]1cc3cc(OC)c(OC)cc3cc1-2.[Cl-]`, the “fold change (FC)” value with HepG2 [1] turned out to be 0.96. For the compound `CCOc1cc2cc3[n+](cc2cc1OC)CCc1cc2c(cc1-3)OCO2.[Cl-]`, the “fold change (FC)” value in the assay on HepG2 [1] was found to be 0.91. As to `COc1ccc2cc3[n+](cc2c1F)CCc1cc2c(cc1-3)OCO2.[Cl-]`, the “fold change (FC)” value with HepG2 [1] is 1.
